PP5 primary = inhibitors of human protein phosphatase 5 (PP5) | P53041 | purified PP5c, OMFP substrate fluorescence | inhibition, % at 6.7 µM | 0.18% of 320,000 active;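 active means inhibition above the campaign's mean inhibition across all tested compounds plus 3 SD, cut at about 9.5% in these data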
RBBP9 inh = blocks human serine hydrolase RBBP9; recombinant RBBP9, FP-Rh probe fluorescence polarization; AID 1515; inhibition, % at 7.94 µM; O75884; 0.2% of 220,000 active;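 active means inhibition above the campaign mean of all tested compounds plus 3 SD, cut at about 14% in these data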
Target sequence (O75884 whole entry, looked up): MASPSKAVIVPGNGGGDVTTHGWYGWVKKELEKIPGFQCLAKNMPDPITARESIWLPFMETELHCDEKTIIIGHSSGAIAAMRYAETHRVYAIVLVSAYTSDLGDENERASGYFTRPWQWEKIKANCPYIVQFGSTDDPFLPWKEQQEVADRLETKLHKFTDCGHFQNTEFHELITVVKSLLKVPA
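System: RBBP9 protein | Quantity: 2.5 µM RBBP9 dispensing solution, before mixing | Reagent: FP-Rh probe, 375 nM dispensing solution | Timing: Enzyme-compound preincubation 30 min, then probe labeling 45 min, 25 °C | Measured by: Fluorescence polarization | Read-out: % inhibition | Replication: One well per compound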
p97 ATPase inh = human p97 ATPase inhibition | P55072 | inhibition, % at 8 µM | recombinant p97 ATPase, Kinase-Glo ATP luminescence, 3 h | 0.42% of 220,000 active | AID 1481; in the data active means inhibition above about 15%
PP1 counter = counter-screen for PP5 inhibitors: inhibitors of human PP1-alpha | P62136 | purified PP1alpha, OMFP fluorescence | inhibition, % at 6.7 µM | 0.9% of 320,000 active;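 active means inhibition above the mean inhibition of all tested compounds plus 3 SD, computed separately for each screening campaign, cut at about 15% in these data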
Target sequence (P62136 whole entry, looked up): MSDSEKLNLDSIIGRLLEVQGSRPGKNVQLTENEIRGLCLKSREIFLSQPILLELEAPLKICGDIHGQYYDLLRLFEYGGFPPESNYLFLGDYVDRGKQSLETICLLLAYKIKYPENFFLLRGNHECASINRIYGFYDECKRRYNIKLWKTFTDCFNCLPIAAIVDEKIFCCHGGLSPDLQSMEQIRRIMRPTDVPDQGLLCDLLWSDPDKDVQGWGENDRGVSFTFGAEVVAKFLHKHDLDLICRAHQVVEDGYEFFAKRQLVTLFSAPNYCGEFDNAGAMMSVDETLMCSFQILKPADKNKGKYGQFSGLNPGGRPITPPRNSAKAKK
Hsp70 activator = transcriptional activators of Hsp70. HeLa Hsp70 promoter luciferase reporter, luminescence; scaled: vehicle 0, proteasome-inhibitor control 100%. AID 1203. activation, % at 10 µM. 0.04% of 200,000 active;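 active means activation above the mean across all tested compounds plus 3 SD, cutoff set per campaign, cut at about 5.5% in these data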
PKD1 inh = blocks activity of human protein kinase D1. Q15139. PKD1 kinase fluorescence polarization assay. inhibition, % (no concentration beside the values). 0.056% of 200,000 active; in the data active means inhibition above about 50%
p97 confirm = confirmation of human p97 ATPase inhibitors; shares compounds with p97 ATPase inh; recombinant p97 ATPase, Kinase-Glo ATP luminescence; inhibition, % at 8 µM; 44% of 760 active; AID 1517;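 active means percent inhibition of p97 ATPase above a set limit, the primary screen's mean plus 3 SD, cut at about 15% in these data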
Each line names hits and unclear results; the compound was inactive in the other large screens (follow-up assays come after a bar, where shown). Sampled rows, rich in hits. Any-hit rate of the full collection: about 1.5%.

N#Cc1c(-c2ccco2)cc(-c2ccccc2)[nH]c1=O	p97 ATPase inh 22.4 (no result: Hsp70 activator, PKD1 inh) | p97 confirm inactive
O=C(O)c1cc(-c2ccco2)nc2cc3ccccc3cc12	p97 ATPase inh 29.8 (no result: Hsp70 activator, PKD1 inh) | p97 confirm 23.3
Cc1cc(=O)c2cc(Cl)ccc2[nH]1	none
COc1ccc(C2=NN(c3ccccc3)C(=O)/C2=C\c2ccc(O)c(OC)c2)cc1	p97 ATPase inh 34.8 | p97 confirm inactive
Cc1ccccc1C(=O)Nc1nc2c(C)csc2c(=O)s1	p97 ATPase inh 38.7 (no result: Hsp70 activator, PKD1 inh) | p97 confirm 37.5
CC1CC(C)CN(C(=O)CSc2nc(Cc3cccs3)nc3ccccc23)C1 (stereo unspecified)	none
NC(=O)c1sc2nc(-c3ccco3)ccc2c1N	p97 ATPase inh 24.3 | p97 confirm inactive
O=C1NC(=Nc2ccc(O)cc2)S/C1=C\C=C\c1ccco1	p97 ATPase inh 36, PP1 counter 16 (no result: Hsp70 activator, PKD1 inh) | p97 confirm 31
CCCc1nc2c(=O)n(C)c(=O)nc-2n(C)n1	p97 ATPase inh 31.6 (no result: PP5 primary, PP1 counter) | p97 confirm 29.2
COc1ccc(/C=N/NC(=O)c2cc(O)c(O)c(O)c2)cc1Cn1cc([N+](=O)[O-])cn1	p97 ATPase inh 17.3 (no result: PP5 primary, PP1 counter) | p97 confirm 31.0
CCC(=Nc1ccccc1)C1=C(O)CC(C)(C)CC1=O	none (no result: PP5 primary, PP1 counter)
O=C(Nc1cc(Cl)ccn1)C1(c2ccccc2)CC1(Cl)Cl (stereo unspecified)	p97 ATPase inh 17 (no result: Hsp70 activator, PKD1 inh) | p97 confirm 25
Cc1ccc2nc(/C(C#N)=C\c3ccc([N+](=O)[O-])o3)[nH]c2c1	p97 ATPase inh 15.8 | p97 confirm 32.0
O=C(N/N=C/c1c[nH]c2ccc(Br)cc12)c1ccc2c(c1)OCO2	p97 ATPase inh 15.7 | p97 confirm inactive
CN1CCN(C(=O)c2cnn(-c3ccccc3)c2NC(=O)c2ccccc2Br)CC1	none (no result: RBBP9 inh, p97 ATPase inh, Hsp70 activator, PKD1 inh)
O=[N+]([O-])c1ccccc1NC(=S)N/N=C/c1ccc(O)c(O)c1	p97 ATPase inh 19.2 | p97 confirm 22.0
Clc1ccccc1C1CC(c2ccccc2)=Nc2ccccc2N1 (stereo unspecified)	p97 ATPase inh 14.9 (no result: Hsp70 activator, PKD1 inh) | p97 confirm inactive
COc1ccc2ccccc2c1/C=N/NC(=O)c1sc(N)c(C#N)c1C	p97 ATPase inh 17.6 | p97 confirm 39.3
C[N+]1(C)CCC(=C2c3ccccc3CC(=O)c3sccc32)CC1	p97 ATPase inh 19.2 | p97 confirm inactive
Cc1ccc(-c2nn(-c3ccccc3)cc2NC(=O)CCl)cc1	p97 ATPase inh 16 | p97 confirm 29
CCN(CC)c1ccc(NC(=O)CSc2nc3nc(C)cc(C)c3c(=O)[nH]2)cc1	none (no result: RBBP9 inh, p97 ATPase inh, Hsp70 activator, PKD1 inh)
Cc1ccc(Cn2cc(-c3ccccc3)nn2)cc1	none (no result: RBBP9 inh, p97 ATPase inh, Hsp70 activator, PKD1 inh)
NCCCCCC(=O)Nc1ccncc1	none (no result: Hsp70 activator, PKD1 inh)
COc1nc(OC)nc(Oc2ccc([N+](=O)[O-])cc2Cl)n1	none
O=C(NCc1ccccc1CN1CCCC1)c1cccc(S(=O)(=O)N2CCOCC2)c1	none (no result: RBBP9 inh, p97 ATPase inh, Hsp70 activator, PKD1 inh)
Nc1ccc(N2CCCCC2)c2nonc12	PP5 primary 11, p97 ATPase inh 44, PP1 counter 17 | p97 confirm inactive
Cc1ccccc1CN1CCN(S(=O)(=O)c2cccs2)CC1	none
CCOC(=O)N1CCN(C(=O)CCn2c(=S)[nH]c3ccsc3c2=O)CC1	none
OCC(CO)(CO)N=Cc1c(O)ccc2ccccc12	p97 ATPase inh 29 | p97 confirm inactive
CCNC(=O)CSc1nc2ccccc2c(=O)n1-c1cccc(OC)c1	none
O=C(O)c1cccnc1SCC(=O)N1CCCc2ccccc21	none (no result: Hsp70 activator, PKD1 inh)
Cc1csc2c(=O)sc(NC(=O)c3ccc(F)cc3Cl)nc12	p97 ATPase inh 16.9 (no result: Hsp70 activator, PKD1 inh) | p97 confirm 19.5
C=CCn1c(NC(=O)c2ccc(Br)o2)c(S(=O)(=O)c2ccccc2)c2nc3ccccc3nc21	p97 ATPase inh 20 | p97 confirm inactive
O=C(Nc1ccc2nc(-c3cccs3)[nH]c2c1)c1cccs1	p97 ATPase inh 15 | p97 confirm 19
CS(=O)(=O)c1ccc(NS(=O)(=O)c2ccc3ccccc3c2)cc1	none (no result: RBBP9 inh, p97 ATPase inh, Hsp70 activator, PKD1 inh)
CC(=O)c1sc(C(C)(C)C)cc1NC(=O)/C=C/C(=O)O	p97 ATPase inh 15 (no result: Hsp70 activator, PKD1 inh) | p97 confirm inactive
COC(=O)C1CC(O)CN1C(=O)NC1CCCCC1 (stereo unspecified)	none
Cc1nn(Cc2ccc(Cl)cc2Cl)c(C)c1NC(=O)c1ccc(COc2cc(Cl)ccc2Cl)o1	none
Cc1nnsc1Sc1cccc(C(F)(F)F)c1	p97 ATPase inh 16 | p97 confirm inactive
CC(=O)c1ccc(Nc2cnn(C34CC5CC(CC(CC(=O)O)(C5)C3)C4)c(=O)c2Cl)cc1	none
CC(C)(C)c1cc(=O)n(-c2ccccc2)[nH]1	p97 ATPase inh 34.4 | p97 confirm inactive
Cc1ccc(SC/C(O)=C(\C#N)c2nc3ccccc3s2)cc1	p97 ATPase inh 20.8 | p97 confirm 39.4
CC(C)N1C(=O)CC(Nc2cccc3cccc(N)c23)C1=O (stereo unspecified)	p97 ATPase inh 18.1 (no result: PP5 primary, PP1 counter) | p97 confirm inactive
Nc1c(C(=O)N/N=C/c2ccc(Cl)cc2)cnn1-c1ccccc1	none (no result: Hsp70 activator, PKD1 inh)
CCOc1ccccc1NC(=O)c1cc(C(=O)c2cc(Br)ccc2O)coc1=N	p97 ATPase inh 25 | p97 confirm 34
Cc1nc2ccccc2nc1SCC(=O)c1ccccc1	none
Cc1ccc(C(=O)NCC(=O)OCC(=O)N(CC(C)C)c2c(N)n(Cc3ccccc3)c(=O)[nH]c2=O)cc1	none (no result: RBBP9 inh, p97 ATPase inh, Hsp70 activator, PKD1 inh)
O=C(COC(=O)C1CC(=O)N(Cc2ccccc2)C1)Nc1ccccc1F (stereo unspecified)	none
CCn1c2ccccc2c2c3ncc4cccn4c3ccc21	p97 ATPase inh 15.5 (no result: Hsp70 activator, PKD1 inh) | p97 confirm inactive
CC(C)c1ccc(NC(=O)C2C3C=CC4(O3)C2C(=O)N(CCCN2CCCCC2)C4C(=O)NC2CCCCC2)cc1 (stereo unspecified)	none (no result: RBBP9 inh, p97 ATPase inh, Hsp70 activator, PKD1 inh)
COc1ccc(-c2cnc3n2CCCCC3)cc1	none (no result: Hsp70 activator, PKD1 inh)
Cc1ccccc1-c1nc(CS(=O)(=O)CC(=O)N2CCN(C)CC2)c(C)o1	none (no result: RBBP9 inh, p97 ATPase inh, Hsp70 activator, PKD1 inh)
O=C(CCCN1C(=O)/C(=C/c2ccco2)SC1=S)Nc1ccccc1C(=O)O	p97 ATPase inh 21.7 (no result: Hsp70 activator, PKD1 inh) | p97 confirm inactive
NC1=NC2(CCCCC2)N(c2ccc(F)cc2)C(N)=N1	none
Cc1ccc(Oc2nnc(-c3cccs3)c3ccccc23)cc1C	none
Cc1cc(OC(=O)c2ccc(S(=O)(=O)N3CCCC3)cc2)c([N+](=O)[O-])c(=O)[nH]1	none
Fc1ccccc1-c1nc(NCc2ccccc2)c2ccccc2n1	p97 ATPase inh 30 (no result: Hsp70 activator, PKD1 inh) | p97 confirm 40
O=C(COc1ccccc1[N+](=O)[O-])N/N=C/c1ccc(O)c([N+](=O)[O-])c1	none
CSC1=NC(=O)/C(=C\c2cccc3ccccc23)S1	p97 ATPase inh 15.2 | p97 confirm inactive
O=C(COC(=O)c1cc([N+](=O)[O-])ccc1N1CCOCC1)NC1CCCCC1	none (no result: RBBP9 inh, p97 ATPase inh, Hsp70 activator, PKD1 inh)
Cn1cc(C(=O)CCl)c2ccccc21	p97 ATPase inh 40.4 (no result: PP5 primary, PP1 counter) | p97 confirm 46.6
CC1(C)OC(=O)C(=CNc2ccccn2)C(=O)O1	p97 ATPase inh 15 (no result: Hsp70 activator, PKD1 inh) | p97 confirm inactive
CC(C)CNS(=O)(=O)c1cc(C(=O)OCC(=O)N2CCOCC2)c(Cl)cc1Cl	none (no result: RBBP9 inh, p97 ATPase inh, Hsp70 activator, PKD1 inh)

Assay outcomes from PubChem.
